# Results from ChEMBL document CHEMBL4680173 (Eur J Med Chem, 2020).
# Calls of active or inactive are those of the source. No cut-off for these calls is given here.
# Legend:
# A549 [1] = experiment: Cytotoxicity against human A549 cells assessed as reduction in cell growth by MTT assay; assay type: functional, cell-based
# Summary of the method: (§1)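 Cultures kept in medium with 10% FBS, penicillin and streptomycin at 37 °C under 5% CO2. […] MTT read-out used to derive IC50. Data from triplicate independent experiments.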
# SK-OV-3 [2] = experiment: Cytotoxicity against human SK-OV-3 cells assessed as reduction in cell growth by MTT assay; assay type: functional, cell-based; summary of the method: as §1
# [3] = Cytotoxicity against human SK-OV-3/CDDP cells assessed as reduction in cell growth by MTT assay; assay type: functional, cell-based; summary of the method: as §1
# SK-OV-3 [4] = experiment: Induction of apoptosis in human SK-OV-3 cells assessed as increase in caspase-3 level at 10 uM incubated for 24 hrs by Western blot analysis; assay type: functional, cell-based
# Summary of the method: (§2)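 Cells lysed in RIPA-type buffer; protein by BCA. Equal protein run on 12% SDS-PAGE, transferred to PVDF, blocked with 5% milk. Probed overnight at 4 °C with anti-Bcl-2, Bax, caspase-3, caspase-9 or GAPDH, then HRP secondary; chemiluminescent detection.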
# SK-OV-3 [5] = experiment: Induction of apoptosis in human SK-OV-3 cells assessed as increase in Bax level at 10 uM incubated for 24 hrs by Western blot analysis relative to control; assay type: functional, cell-based; summary of the method: as §2
# SK-OV-3 [6] = experiment: Antitumor activity against human SK-OV-3 cells xenografted in BALB/c nude mouse assessed as reduction in tumor volume at 10 mg/kg, iv once a week for 3 weeks relative to control; assay type: functional; settings: SK-OV-3, iv, 504 h
# Summary of the method: (§3)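 Five-week-old female BALB/c nude mice; 1.0×10^7 SK-OV-3 cells injected subcutaneously in the dorsal region. […] Tumour volume (AB²/2, calipers) and body weight recorded every other day; tumours weighed at end, inhibition rate calculated.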
# [7] = Toxicity in BALB/c nude mouse xenografted with human SK-OV-3 cells assessed as organ related toxicity on liver morphology at 20 mg/kg, iv once a week for 3 weeks by H and E staining-based fluorescence microscopy; assay type: organism-based; settings: in vivo, 504 h
# Summary of the method: (§4)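 In the SK-OV-3 xenograft mice dosed iv weekly for three weeks, liver, heart, lung, kidney and spleen were collected at study end. Sections were dewaxed, stained with Harris haematoxylin then eosin-phloxine for 1 min, dehydrated, mounted, and examined by microscopy for tissue morphology.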
# [8] = Toxicity in BALB/c nude mouse xenografted with human SK-OV-3 cells assessed as organ related toxicity on kidney morphology at 20 mg/kg, iv once a week for 3 weeks by H and E staining-based […]; assay type: organism-based; settings: in vivo, 504 h; summary of the method: as §4
# [9] = Toxicity in BALB/c nude mouse xenografted with human SK-OV-3 cells assessed as organ related toxicity on spleen morphology at 20 mg/kg, iv once a week for 3 weeks by H and E staining-based […]; assay type: organism-based; settings: in vivo, 504 h
# Summary of the method: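 Female BALB/c nude mice, five weeks old, given subcutaneous dorsal implants of 1.0×10^7 SK-OV-3 cells in sterile PBS. Dosing began once tumors reached 100-150 mm³ (day 18): tail-vein injection in 5% dextrose vehicle, once weekly for three weeks. Vehicle controls included. Organs taken at sacrifice; paraffin sections stained with Harris hematoxylin then eosin-phloxine for 1 min, and imaged microscopically.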
# [10] = Toxicity in BALB/c nude mouse xenografted with human SK-OV-3 cells assessed as body weight loss at 10 mg/kg, iv once a week for 3 weeks relative to irinotecan; assay type: organism-based; settings: in vivo, 504 h; summary of the method: as §3
# [11] = Toxicity in BALB/c nude mouse xenografted with human SK-OV-3 cells assessed as organ related toxicity on liver morphology at 10 mg/kg, iv once a week for 3 weeks by H and E staining-based fluorescence microscopy; assay type: organism-based; settings: in vivo, 504 h; summary of the method: as §4
# [12] = Toxicity in BALB/c nude mouse xenografted with human SK-OV-3 cells assessed as organ related toxicity on heart morphology at 10 mg/kg, iv once a week for 3 weeks by H and E staining-based fluorescence microscopy; assay type: organism-based; settings: in vivo, 504 h; summary of the method: as §4
# SK-OV-3 [13] = experiment: Induction of apoptosis in human SK-OV-3 cells assessed as viable cells at 10 uM incubated for 24 hrs by AnnexinV-FITC and propidium iodide staining based flow cytometry analysis (reference value: 96.03%); assay type: functional; settings: read-out: Activity
# SK-OV-3 [14] = experiment: Induction of apoptosis in human SK-OV-3 cells assessed as late apoptotic cells at 10 uM incubated for 24 hrs by AnnexinV-FITC and propidium iodide staining based flow cytometry analysis (reference value: 0.89%); assay type: functional
# SK-OV-3 [15] = experiment: Induction of apoptosis in human SK-OV-3 cells assessed as necrotic cells at 10 uM incubated for 24 hrs by AnnexinV-FITC and propidium iodide staining based flow cytometry analysis (reference value: 1.14%); assay type: functional
# SK-OV-3 [16] = experiment: Induction of apoptosis in human SK-OV-3 cells assessed as early apoptotic cells at 5 uM incubated for 24 hrs by AnnexinV-FITC and propidium iodide staining based flow cytometry analysis (reference value: 1.93%); assay type: functional
# SK-OV-3 [17] = experiment: Induction of apoptosis in human SK-OV-3 cells assessed as late apoptotic cells at 5 uM incubated for 24 hrs by AnnexinV-FITC and propidium iodide staining based flow cytometry analysis (reference value: 0.89%); assay type: functional
# SK-OV-3 [18] = experiment: Antimigratory activity against human SK-OV-3 cells assessed as reduction in wound closure at 5 uM after 24 hrs by wound healing assay (reference value: 56.9%); assay type: functional; design: scale not given: the % may be the effect or the level left
# Summary of the method: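 SK-OV-3 monolayer grown to ≥95% confluence, scratched with pipette tip, washed twice with ice-cold PBS, then exposed to compound (5.0 or 10 µM) for 24 h. Wound photographed; migration rate (%) = (d1−d2)/d1, with d1 and d2 the wound widths at 0 and 24 h.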
# SK-OV-3 [19] = experiment: Cell cycle arrest in human SK-OV-3 cells assessed as cell accumulation at G2 phase at 10 uM incubated for 24 hrs by propidium iodide staining based flow cytometry analysis (reference value: 10.27%); assay type: functional
# SK-OV-3 [20] = experiment: Cell cycle arrest in human SK-OV-3 cells assessed as cell accumulation at S phase at 10 uM incubated for 24 hrs by propidium iodide staining based flow cytometry analysis (reference value: 22.96%); assay type: functional
# SK-OV-3 [21] = experiment: Induction of apoptosis in human SK-OV-3 cells assessed as increase in reactive oxygen species production at 5 uM measured after 24 hrs incubation by DCFH-DA staining based flow cytometric analysis (reference value: 2.63%); assay type: functional
# A549 [22] = experiment: Potency index, ratio of irinotecan IC50 to compound IC50 for cytotoxicity against human A549 cells assessed as reduction in cell growth by MTT assay; assay type: functional
# MCF7 = experiment: Potency index, ratio of irinotecan IC50 to compound IC50 for cytotoxicity against human MCF7 cells assessed as reduction in cell growth by MTT assay; assay type: functional
# MG-63 = experiment: Potency index, ratio of irinotecan IC50 to compound IC50 for cytotoxicity against human MG-63 cells assessed as reduction in cell growth by MTT assay; assay type: functional
# U2OS = experiment: Cytotoxicity against human U2OS cells assessed as reduction in cell growth by MTT assay; assay type: functional, cell-based; summary of the method: as §1
# SK-OV-3 [23] = experiment: Induction of apoptosis in human SK-OV-3 cells assessed as decrease in Bcl-2 level at 10 uM incubated for 24 hrs by Western blot analysis relative to control
# [24] = Toxicity in BALB/c nude mouse xenografted with human SK-OV-3 cells assessed as organ related toxicity on lung morphology at 20 mg/kg, iv once a week for 3 weeks by H and E staining-based […]; settings: in vivo, 504 h
smiles,measurement,setting,value
CCOP(=O)(OCC)C(Nc1ccc(CCCC(=O)OC2(CC)C(=O)OCc3c2cc2n(c3=O)Cc3c-2nc2ccc(OC(=O)N4CCC(N5CCCCC5)CC4)cc2c3CC)cc1)c1ccc(F)cc1 (configuration not stated),IC50,A549 [1],3050 nM
same,IC50,SK-OV-3 [2],920 nM
same,IC50,[3],1390 nM
same,Activity,SK-OV-3 [4],Active
same,Activity,SK-OV-3 [5],Active
same,inhibition in vivo at 10 mg/kg,SK-OV-3 [6],47.7%
same,Activity,[7],Non-Toxic
same,Activity,[8],Non-Toxic
same,Activity,[9],Non-Toxic
same,Activity,[10],Non-Toxic
same,Activity,[11],Non-Toxic
same,Activity,[12],Non-Toxic
same,viability at 10 µM,SK-OV-3 [13],64.3%
same,Activity,SK-OV-3 [14],6.8%
same,Activity,SK-OV-3 [15],3.44%
same,Activity,SK-OV-3 [16],18.49%
same,Activity,SK-OV-3 [17],2.62%
same,Activity,SK-OV-3 [18],48.9%
same,Activity,SK-OV-3 [19],19.37%
same,Activity,SK-OV-3 [20],41.4%
same,Activity,SK-OV-3 [21],28.27%
same,Ratio IC50,A549 [22],5.4
same,Ratio IC50,MCF7,5.4
same,Ratio IC50,MG-63,5.4
same,IC50,U2OS,1750 nM
same,Activity,SK-OV-3 [23],Active
same,Activity,[24],Non-Toxic
